Experiments:
Liver = assay: Unbound intrinsic clearance in mouse liver microsomes; type: ADME, microsome
Outline: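 Liver microsome stability is expressed as unbound intrinsic clearance, Cl_int,u, in L/hr/kg. Dextromethorphan served as the in-house low-clearance reference control and verapamil as the high-clearance reference control.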

[1] = Permeability in MDCK cells; type: ADME, cell-based, Canis lupus familiaris; details: dog, read-out: permeability
Rattus norvegicus [2] = assay: Plasma unbound clearance in rat at 1 mg/kg, iv; type: ADME, organism-based; details: in vivo
Outline: (§1)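 In rats, 1 mg/kg was given by both IV and PO routes. IV clearance is unbound (Cl_p,u, L/hr/kg). FaFg is taken as F/(1-Clp/Qh), using rat Qh 3.8 L/hr/kg. Unbound plasma fraction was determined in rat plasma.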

Rattus norvegicus [3] = assay: Oral absorption in rat at 1 mg/kg; type: ADME, organism-based; details: in vivo
Outline: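 Oral absorption is expressed as FaFg, calculated as F/(1-Clp/Qh). Liver blood flow (Qh) was 5.2 L/hr/kg for mouse and 3.8 L/hr/kg for rat. Mouse dosing was 3 mg/kg IV and 10 mg/kg PO; rat dosing was 1 mg/kg IV and PO.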

[4] = Oral bioavailability in rat at 1 mg/kg; type: ADME, organism-based; details: in vivo; outline: as §1
[5] = Intrinsic clearance in mouse liver microsomes; type: ADME, microsome; details: read-out: CLH (converted)
[6] = Intrinsic clearance in dog liver microsomes; type: ADME, Canis lupus familiaris, microsome; details: read-out: CLH (converted)
[7] = Intrinsic clearance in monkey liver microsomes; type: ADME, Macaca mulatta, microsome; details: rhesus monkey, read-out: CLH (converted)
[8] = Intrinsic clearance in mouse hepatocytes; type: ADME, cell-based, Hepatocyte; details: read-out: CLH (converted)
[9] = Intrinsic clearance in dog hepatocytes; type: ADME, cell-based, Canis lupus familiaris, Hepatocyte; details: read-out: CLH (converted)
[10] = Oral bioavailability in human at 1 mg; type: ADME, organism-based; details: in vivo
Outline: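 Human F (%) was estimated from observed F in preclinical species. It accompanies a clinical 1 mg oral dose given to cancer patients (n = 3).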

[11] = Half life in mouse at 10 mg/kg, po; type: ADME, organism-based; details: in vivo
[12] = Half life in rat at 1 mg/kg, po; type: ADME, organism-based; details: in vivo
[13] = Half life in po dosed monkey; type: ADME, organism-based, Macaca mulatta; details: rhesus monkey, in vivo
[14] = Apparent oral plasma clearance in human at 1 mg; type: ADME
Outline: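 Clinical PK in subjects with cancer after a single 1 mg oral dose, n = 3. Apparent clearance was reported as PO CLp/F in L/hr.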

[15] = target: Bromodomain-containing protein 3 (Homo sapiens, UniProt Q15059); assay: Binding affinity to BRD3 BD1 to BD2 (P24 to A416 residues) (unknown origin)
[16] = target: Bromodomain testis-specific protein (Homo sapiens, UniProt Q58F21); assay: Binding affinity to BRDT BD1 to BD2 (N21 to P380 residues) (unknown origin)
[17] = target: Bromodomain-containing protein 9 (Homo sapiens, UniProt Q9H8M2); assay: Binding affinity to human BRD9 (R130 to V259 residues) expressed in bacterial expression system by BROMOscan assay
Chain of Bromodomain-containing protein 9 (Q9H8M2 whole entry, the tested form may be a part): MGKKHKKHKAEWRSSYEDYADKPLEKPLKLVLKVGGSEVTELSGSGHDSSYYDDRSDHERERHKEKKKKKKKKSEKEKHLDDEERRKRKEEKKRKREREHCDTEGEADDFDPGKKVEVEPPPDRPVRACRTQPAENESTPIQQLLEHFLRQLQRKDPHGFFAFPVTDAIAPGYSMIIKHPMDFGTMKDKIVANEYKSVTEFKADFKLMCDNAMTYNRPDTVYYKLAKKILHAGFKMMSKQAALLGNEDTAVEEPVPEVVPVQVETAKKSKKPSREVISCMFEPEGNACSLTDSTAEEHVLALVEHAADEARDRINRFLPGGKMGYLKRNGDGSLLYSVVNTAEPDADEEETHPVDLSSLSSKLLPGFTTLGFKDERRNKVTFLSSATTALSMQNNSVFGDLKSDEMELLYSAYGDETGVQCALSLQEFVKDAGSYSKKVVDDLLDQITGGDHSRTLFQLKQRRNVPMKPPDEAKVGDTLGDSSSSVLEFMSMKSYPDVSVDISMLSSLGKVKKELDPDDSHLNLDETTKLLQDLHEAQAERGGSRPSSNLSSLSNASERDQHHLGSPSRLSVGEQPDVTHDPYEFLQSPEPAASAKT

[18] = target: Transcription intermediary factor 1-alpha (Homo sapiens, UniProt O15164); assay: Binding affinity to human TRIM24 (PHD, Bromo) (P790 to P977 residues) expressed in bacterial expression system by BROMOscan assay
[19] = target: Histone acetyltransferase p300 (Homo sapiens, UniProt Q09472); assay: Binding affinity to human EP300 (A1040 to G1161 residues) expressed in bacterial expression system by BROMOscan assay
[20] = target: Bromodomain adjacent to zinc finger domain protein 2A (Homo sapiens, UniProt Q9UIF9); assay: Binding affinity to human BAZ2A (M1792 to L1905 residues) expressed in bacterial expression system by BROMOscan assay
Chain of Bromodomain adjacent to zinc finger domain protein 2A (Q9UIF9 whole entry, the tested form may be a part): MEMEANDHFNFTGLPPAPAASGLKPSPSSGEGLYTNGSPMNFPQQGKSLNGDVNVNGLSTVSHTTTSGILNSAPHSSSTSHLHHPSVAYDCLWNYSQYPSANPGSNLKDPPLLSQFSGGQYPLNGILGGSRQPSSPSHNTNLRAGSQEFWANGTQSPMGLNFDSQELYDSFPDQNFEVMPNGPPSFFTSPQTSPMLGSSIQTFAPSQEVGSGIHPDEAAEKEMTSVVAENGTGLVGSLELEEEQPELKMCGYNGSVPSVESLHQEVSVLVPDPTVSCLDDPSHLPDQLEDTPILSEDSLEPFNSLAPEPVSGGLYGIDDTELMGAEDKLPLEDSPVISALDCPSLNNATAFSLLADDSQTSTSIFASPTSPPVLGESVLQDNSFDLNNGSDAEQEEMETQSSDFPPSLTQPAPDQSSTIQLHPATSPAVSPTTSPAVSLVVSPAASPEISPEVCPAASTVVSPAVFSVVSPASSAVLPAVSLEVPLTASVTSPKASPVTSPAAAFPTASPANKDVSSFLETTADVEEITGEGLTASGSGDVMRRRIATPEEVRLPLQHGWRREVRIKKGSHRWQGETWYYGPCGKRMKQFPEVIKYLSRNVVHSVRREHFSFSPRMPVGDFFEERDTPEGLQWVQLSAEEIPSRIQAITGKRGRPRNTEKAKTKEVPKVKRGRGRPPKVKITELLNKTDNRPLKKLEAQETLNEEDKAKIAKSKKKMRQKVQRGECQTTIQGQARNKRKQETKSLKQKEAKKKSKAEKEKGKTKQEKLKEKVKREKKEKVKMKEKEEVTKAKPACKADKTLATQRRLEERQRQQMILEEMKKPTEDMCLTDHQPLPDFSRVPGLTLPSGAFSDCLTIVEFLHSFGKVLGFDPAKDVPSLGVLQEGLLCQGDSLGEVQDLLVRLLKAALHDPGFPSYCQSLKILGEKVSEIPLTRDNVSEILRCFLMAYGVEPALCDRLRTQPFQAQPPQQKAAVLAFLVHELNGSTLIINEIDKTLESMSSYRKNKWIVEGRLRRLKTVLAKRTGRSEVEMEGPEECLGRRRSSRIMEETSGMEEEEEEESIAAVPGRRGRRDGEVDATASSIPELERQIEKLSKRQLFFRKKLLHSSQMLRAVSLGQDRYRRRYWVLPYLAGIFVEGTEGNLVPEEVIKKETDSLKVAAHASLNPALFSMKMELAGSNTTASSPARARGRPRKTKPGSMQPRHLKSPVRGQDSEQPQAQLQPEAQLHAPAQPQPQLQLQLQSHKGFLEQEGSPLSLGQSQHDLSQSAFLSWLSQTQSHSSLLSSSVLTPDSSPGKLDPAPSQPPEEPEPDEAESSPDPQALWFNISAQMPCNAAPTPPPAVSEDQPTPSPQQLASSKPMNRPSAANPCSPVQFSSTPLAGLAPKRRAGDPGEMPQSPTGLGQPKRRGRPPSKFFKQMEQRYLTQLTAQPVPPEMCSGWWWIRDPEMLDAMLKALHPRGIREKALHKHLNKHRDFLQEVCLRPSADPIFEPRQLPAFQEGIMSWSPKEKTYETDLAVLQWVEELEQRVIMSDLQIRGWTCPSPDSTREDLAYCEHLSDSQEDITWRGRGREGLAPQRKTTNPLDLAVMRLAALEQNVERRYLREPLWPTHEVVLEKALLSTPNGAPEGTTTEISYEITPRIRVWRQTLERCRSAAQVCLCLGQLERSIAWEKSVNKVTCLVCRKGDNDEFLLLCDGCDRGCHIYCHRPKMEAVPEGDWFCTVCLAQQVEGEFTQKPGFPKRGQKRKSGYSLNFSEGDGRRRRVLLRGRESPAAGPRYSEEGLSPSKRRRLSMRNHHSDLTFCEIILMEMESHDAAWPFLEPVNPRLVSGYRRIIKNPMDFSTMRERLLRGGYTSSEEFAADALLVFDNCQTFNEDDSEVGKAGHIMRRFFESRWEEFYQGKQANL

Peregrin = Peregrin (Homo sapiens, UniProt P55201); assay: Binding affinity to human BRPF1 (E627 to G740 residues) expressed in bacterial expression system by BROMOscan assay
[21] = target: Bromodomain and PHD finger-containing protein 3 (Homo sapiens, UniProt Q9ULD4); assay: Binding affinity to human BRPF3 (E588 to G701 residues) expressed in bacterial expression system by BROMOscan assay
Chain of Bromodomain and PHD finger-containing protein 3 (Q9ULD4 whole entry, the tested form may be a part): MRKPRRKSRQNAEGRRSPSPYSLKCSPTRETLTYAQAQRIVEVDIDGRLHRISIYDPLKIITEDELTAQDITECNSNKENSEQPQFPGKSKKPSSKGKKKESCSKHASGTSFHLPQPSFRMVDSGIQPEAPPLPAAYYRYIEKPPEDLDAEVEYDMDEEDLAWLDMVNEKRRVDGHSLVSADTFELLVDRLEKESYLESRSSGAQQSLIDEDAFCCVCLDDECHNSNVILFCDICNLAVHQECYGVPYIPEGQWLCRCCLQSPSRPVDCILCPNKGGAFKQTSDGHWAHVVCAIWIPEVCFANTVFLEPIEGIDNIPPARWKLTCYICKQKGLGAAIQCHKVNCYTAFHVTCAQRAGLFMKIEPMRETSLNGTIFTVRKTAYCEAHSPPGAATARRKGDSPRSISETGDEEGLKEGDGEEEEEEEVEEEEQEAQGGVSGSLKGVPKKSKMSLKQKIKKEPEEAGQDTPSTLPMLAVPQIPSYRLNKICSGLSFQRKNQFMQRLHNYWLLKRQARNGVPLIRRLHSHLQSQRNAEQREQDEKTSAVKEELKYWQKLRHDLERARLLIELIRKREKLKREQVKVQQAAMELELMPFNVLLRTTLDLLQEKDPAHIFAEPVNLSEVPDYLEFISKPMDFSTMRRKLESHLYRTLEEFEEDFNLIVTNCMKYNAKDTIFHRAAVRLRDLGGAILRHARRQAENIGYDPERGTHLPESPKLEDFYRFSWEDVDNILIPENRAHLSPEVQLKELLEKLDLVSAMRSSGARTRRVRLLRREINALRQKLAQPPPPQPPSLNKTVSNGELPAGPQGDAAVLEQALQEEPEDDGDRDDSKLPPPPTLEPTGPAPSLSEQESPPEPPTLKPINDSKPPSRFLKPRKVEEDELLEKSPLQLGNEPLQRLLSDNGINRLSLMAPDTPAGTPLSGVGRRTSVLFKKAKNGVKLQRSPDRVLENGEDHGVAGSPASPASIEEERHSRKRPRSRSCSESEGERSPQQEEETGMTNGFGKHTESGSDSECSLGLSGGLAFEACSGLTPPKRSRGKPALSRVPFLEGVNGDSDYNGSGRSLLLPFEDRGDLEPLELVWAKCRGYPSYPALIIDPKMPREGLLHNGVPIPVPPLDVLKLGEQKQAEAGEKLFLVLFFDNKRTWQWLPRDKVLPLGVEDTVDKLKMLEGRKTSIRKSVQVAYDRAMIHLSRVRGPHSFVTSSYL

[22] = target: Bromodomain and WD repeat-containing protein 1 (Homo sapiens, UniProt Q9NSI6); assay: Binding affinity to human WDR9(2) (A1310 to E1430 residues) expressed in bacterial expression system by BROMOscan assay
Kasumi 1 = assay: Antitumor activity against gamma-irradiated human Kasumi-1 cells xenografted in NOD.SCID mouse assessed as tumor growth inhibition at 1 mg/kg, po qd for 25 days relative to control; type: functional; details: Kasumi 1, light or radiation study, 600 h, read-out: TGI
Outline: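 Kasumi-1 AML xenograft in mice, with tumor growth inhibition (TGI) as the read-out. For the test agent, dosing was oral, once daily at 1 mg/kg for 25 days, with tolerability tracked as body-weight loss. For 5-azacitidine, dosing was IV, Q7d, at 8 mg/kg.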

[23] = target: Adenosine receptor A1 (Homo sapiens) (UniProt P30542); assay: Displacement of [3H]-DPCPX from recombinant human adenosine A1 receptor expressed in CHO cells at 10 uM; type: cell-based
Chain of Adenosine receptor A1 (Homo sapiens) (P30542 whole entry): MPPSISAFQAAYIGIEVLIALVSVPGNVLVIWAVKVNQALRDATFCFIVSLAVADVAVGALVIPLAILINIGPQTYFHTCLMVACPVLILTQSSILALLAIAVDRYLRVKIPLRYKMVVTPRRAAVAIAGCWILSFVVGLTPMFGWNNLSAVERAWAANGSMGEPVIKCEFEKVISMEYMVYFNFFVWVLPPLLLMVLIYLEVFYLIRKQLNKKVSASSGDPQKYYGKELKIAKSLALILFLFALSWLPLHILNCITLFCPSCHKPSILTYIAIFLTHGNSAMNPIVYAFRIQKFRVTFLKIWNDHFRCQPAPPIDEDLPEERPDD

[24] = target: Translocator protein (Rattus norvegicus) (UniProt P16257); assay: Displacement of [3H]PK-11195 from peripheral benzodiazepine receptor in rat heart at 10 uM
Chain of Translocator protein (Rattus norvegicus) (P16257 whole entry, looked up): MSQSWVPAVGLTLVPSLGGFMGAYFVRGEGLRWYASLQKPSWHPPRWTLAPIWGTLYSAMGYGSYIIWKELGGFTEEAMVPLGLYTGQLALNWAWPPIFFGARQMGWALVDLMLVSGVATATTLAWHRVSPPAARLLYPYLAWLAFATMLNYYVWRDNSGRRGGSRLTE

Adenosine receptor A2b = Adenosine receptor A2b (Homo sapiens, UniProt P29275); assay: Antagonist activity at adenosine A2B receptor (unknown origin)
Chain of Adenosine receptor A2b (P29275 whole entry): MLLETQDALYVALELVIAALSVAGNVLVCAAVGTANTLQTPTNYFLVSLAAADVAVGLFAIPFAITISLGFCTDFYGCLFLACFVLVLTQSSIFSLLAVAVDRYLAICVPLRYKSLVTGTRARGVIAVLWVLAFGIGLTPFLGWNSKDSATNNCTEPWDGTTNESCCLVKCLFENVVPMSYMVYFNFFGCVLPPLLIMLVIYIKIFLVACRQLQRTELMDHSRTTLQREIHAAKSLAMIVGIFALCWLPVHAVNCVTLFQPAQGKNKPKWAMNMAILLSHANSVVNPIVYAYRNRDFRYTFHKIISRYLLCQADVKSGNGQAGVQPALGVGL

Mus musculus = assay: Inhibition of LPS-induced IL-6 release in po dosed CD-1 mouse serum assessed as plasma concentration required to show 50% inhibition administered for 1 hr followed by LPS challenge measured after 2 hrs by immunoassay; type: functional, organism-based
Outline: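 Compound given orally to mice, followed by an LPS challenge. Plasma IL-6 and plasma compound concentration were both measured 2 hours after LPS. Inhibition was related to dose and to plasma concentration at the time of cytokine measurement. Values are mean ± SE, n=5 per group.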

Rattus norvegicus [25] = species on record: Rattus norvegicus; assay: Drug excretion in rat using radiolabelled compound; type: ADME; details: in vivo
[26] = target: Adenosine receptor A2a (Homo sapiens) (UniProt P29274); details: HEK293, 10 uM
Chain of Adenosine receptor A2a (Homo sapiens) (P29274 whole entry, looked up): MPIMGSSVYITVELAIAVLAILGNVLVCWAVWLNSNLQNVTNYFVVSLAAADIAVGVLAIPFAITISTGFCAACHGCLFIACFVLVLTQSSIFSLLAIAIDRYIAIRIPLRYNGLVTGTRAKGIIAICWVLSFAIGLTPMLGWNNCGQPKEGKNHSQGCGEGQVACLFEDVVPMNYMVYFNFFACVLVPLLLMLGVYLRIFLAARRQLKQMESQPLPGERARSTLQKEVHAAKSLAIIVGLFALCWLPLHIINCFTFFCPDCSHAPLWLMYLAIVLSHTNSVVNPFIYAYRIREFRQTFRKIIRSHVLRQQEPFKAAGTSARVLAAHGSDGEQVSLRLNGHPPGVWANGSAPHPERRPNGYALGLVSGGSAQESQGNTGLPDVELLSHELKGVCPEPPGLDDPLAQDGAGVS

Rattus norvegicus [27] = assay: Unbound AUC in rat at 1 mg/kg, po; details: in vivo

CL free (Liver): 550 mL/min/kg
Papp [1]: 29 ×10⁻⁶ cm/s
clearance (Rattus norvegicus [2]): 450 mL/min/kg
FaFg (Rattus norvegicus [3]): 0.77
bioavailability [4]: 65%
CLint scaled [5]: 138 mL/min/kg
CLint scaled [6]: 51.7 mL/min/kg
CLint scaled [7]: 38.3 mL/min/kg
CLint scaled [8]: 58.3 mL/min/kg
CLint scaled [9]: 35 mL/min/kg
bioavailability [10]: 50%
half-life [11]: 2.7 h
half-life [12]: 2.6 h
half-life [13]: 4.4 h
CL/F [14]: 83.8 mL/min
Ki [15]: 0.0122 µM
Ki [16]: 0.0022 µM
Kd [17]: > 1 µM
Kd [18]: > 1 µM
Kd [19]: 0.087 µM
Kd [20]: > 1 µM
Kd (Peregrin): > 1 µM
Kd [21]: > 1 µM
Kd [22]: > 1 µM
inhibition [23]: 97%
inhibition [24]: 86%
IC50 (Adenosine receptor A2b): 2.6 µM
Drug excretion (Rattus norvegicus [25]): 76 %ID
inhibition [26]: 87%
fAUC (Rattus norvegicus [27]): 0.27 µM·h
SMILES: CCS(=O)(=O)Nc1ccc(Oc2ccc(F)cc2F)c(-c2cn(C)c(=O)c3[nH]ccc23)c1 [MIVEBRESIB]
inhibition in vivo at 1 mg/kg (Kasumi 1): 99%
Cp (Mus musculus): 0.03 to 0.1 µM

From ChEMBL document CHEMBL4017535 (J Med Chem, 2017)
